pEC50, pIC50: −log10 of the molar value. Bounds are passed on as bounds.

What is called pIC50 is the IC50 on a negative log10 scale, so that one unit is a factor of ten. The pEC50 is the negative decadic logarithm of the EC50, by convention in mol/L.

For one assay, the target named is Focal adhesion kinase 1 (Homo sapiens, UniProt Q05397). Description: Inhibition of human FAK by HTRF assay. A general note: TR-FRET usually uses a lanthanide donor and a delayed reading to cut background.
The target in assay [1] is Protein-tyrosine kinase 2-beta (Mus musculus) (UniProt Q9QVP9). Briefly: (§1) Inhibition of mouse Pyk2 in […] cells assessed as increase in alkaline phosphatase level. In kind it is cell-based. The method in brief:
(§2)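 MC3T3 osteoblast cells were grown with increasing inhibitor concentrations for up to 3 weeks. Alkaline phosphatase, osteocalcin and calcium were measured as osteogenic markers after three weeks in culture, and ALP was also measured at additional time points. EC50 values came from the dose-response. Culture and dosing conditions followed an earlier report.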

The target in assay [2] is T1, Protein-tyrosine kinase 2-beta (Mus musculus, UniProt Q9QVP9). Described as §1. The assay is classed as cell-based. The method in brief: as §2
Assay [3] deals with Protein-tyrosine kinase 2-beta (Mus musculus) (UniProt Q9QVP9). Description: (§3) Inhibition of mouse Pyk2 in […] cells assessed as increase in osteocalcin level. The assay is classed as cell-based. In outline:
as §2

For assay [4], the target named is T1, Protein-tyrosine kinase 2-beta. The description is as §3. In kind it is cell-based. In outline:
as §2

Assay [5] has as its target Protein-tyrosine kinase 2-beta (Mus musculus) (UniProt Q9QVP9). Description: Inhibition of mouse Pyk2 in […] cells assessed as increase in calcium level. In kind it is cell-based. In outline:
as §2

Assay [6] has as its target T2, Protein-tyrosine kinase 2-beta (Homo sapiens, UniProt Q14289). Briefly: Inhibition of human Pyk2 by HTRF assay.
Assay [7] concerns the target T2, Protein-tyrosine kinase 2-beta. Description: Inhibition of human PyK2 Y402 autophosphorylation expressed in 293T cells by immunofluorescence assay. In kind it is cell-based.
Assay [8] deals with Tyrosine-protein kinase JAK1 (Homo sapiens, UniProt P23458). Description: Inhibition of Jak1.
In assay [9] the target is Tyrosine-protein kinase JAK2 (Homo sapiens, UniProt O60674). Description: Inhibition of Jak2.
In assay [10] the target is T3, Tyrosine-protein kinase JAK3 (Homo sapiens, UniProt P52333).
T3 sequence (P52333 whole entry): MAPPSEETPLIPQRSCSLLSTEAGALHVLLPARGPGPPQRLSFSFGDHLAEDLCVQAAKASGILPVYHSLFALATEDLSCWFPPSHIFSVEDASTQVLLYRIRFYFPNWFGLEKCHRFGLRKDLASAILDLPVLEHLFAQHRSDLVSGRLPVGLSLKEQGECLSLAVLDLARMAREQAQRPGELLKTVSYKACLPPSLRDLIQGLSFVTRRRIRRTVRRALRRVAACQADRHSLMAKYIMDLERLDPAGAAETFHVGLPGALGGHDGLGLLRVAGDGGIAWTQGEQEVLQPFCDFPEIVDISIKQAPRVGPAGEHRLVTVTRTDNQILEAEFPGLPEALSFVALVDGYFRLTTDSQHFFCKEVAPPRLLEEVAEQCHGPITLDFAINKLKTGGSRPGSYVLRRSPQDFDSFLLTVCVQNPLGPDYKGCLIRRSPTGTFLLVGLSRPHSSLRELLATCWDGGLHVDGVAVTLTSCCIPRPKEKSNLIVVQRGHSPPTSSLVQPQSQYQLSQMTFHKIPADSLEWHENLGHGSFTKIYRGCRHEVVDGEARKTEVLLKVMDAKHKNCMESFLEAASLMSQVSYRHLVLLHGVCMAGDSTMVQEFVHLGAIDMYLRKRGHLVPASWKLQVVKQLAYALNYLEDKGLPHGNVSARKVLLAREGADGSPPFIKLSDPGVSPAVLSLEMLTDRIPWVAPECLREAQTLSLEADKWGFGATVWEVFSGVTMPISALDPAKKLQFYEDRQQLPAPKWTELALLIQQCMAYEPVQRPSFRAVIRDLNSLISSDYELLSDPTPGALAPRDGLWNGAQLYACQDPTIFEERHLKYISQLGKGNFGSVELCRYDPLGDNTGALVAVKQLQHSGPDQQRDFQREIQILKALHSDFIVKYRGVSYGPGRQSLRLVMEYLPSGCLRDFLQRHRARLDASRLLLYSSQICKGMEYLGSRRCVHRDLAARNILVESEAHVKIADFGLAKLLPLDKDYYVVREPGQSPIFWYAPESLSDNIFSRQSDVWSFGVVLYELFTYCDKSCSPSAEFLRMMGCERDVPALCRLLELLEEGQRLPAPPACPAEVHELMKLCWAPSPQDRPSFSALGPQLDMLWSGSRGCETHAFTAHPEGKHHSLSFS
Briefly: Inhibition of Jak3.

The target in assay [11] is T4, Eukaryotic translation initiation factor 2-alpha kinase 3 (Homo sapiens, UniProt Q9NZJ5).
T4 sequence (Q9NZJ5 whole entry): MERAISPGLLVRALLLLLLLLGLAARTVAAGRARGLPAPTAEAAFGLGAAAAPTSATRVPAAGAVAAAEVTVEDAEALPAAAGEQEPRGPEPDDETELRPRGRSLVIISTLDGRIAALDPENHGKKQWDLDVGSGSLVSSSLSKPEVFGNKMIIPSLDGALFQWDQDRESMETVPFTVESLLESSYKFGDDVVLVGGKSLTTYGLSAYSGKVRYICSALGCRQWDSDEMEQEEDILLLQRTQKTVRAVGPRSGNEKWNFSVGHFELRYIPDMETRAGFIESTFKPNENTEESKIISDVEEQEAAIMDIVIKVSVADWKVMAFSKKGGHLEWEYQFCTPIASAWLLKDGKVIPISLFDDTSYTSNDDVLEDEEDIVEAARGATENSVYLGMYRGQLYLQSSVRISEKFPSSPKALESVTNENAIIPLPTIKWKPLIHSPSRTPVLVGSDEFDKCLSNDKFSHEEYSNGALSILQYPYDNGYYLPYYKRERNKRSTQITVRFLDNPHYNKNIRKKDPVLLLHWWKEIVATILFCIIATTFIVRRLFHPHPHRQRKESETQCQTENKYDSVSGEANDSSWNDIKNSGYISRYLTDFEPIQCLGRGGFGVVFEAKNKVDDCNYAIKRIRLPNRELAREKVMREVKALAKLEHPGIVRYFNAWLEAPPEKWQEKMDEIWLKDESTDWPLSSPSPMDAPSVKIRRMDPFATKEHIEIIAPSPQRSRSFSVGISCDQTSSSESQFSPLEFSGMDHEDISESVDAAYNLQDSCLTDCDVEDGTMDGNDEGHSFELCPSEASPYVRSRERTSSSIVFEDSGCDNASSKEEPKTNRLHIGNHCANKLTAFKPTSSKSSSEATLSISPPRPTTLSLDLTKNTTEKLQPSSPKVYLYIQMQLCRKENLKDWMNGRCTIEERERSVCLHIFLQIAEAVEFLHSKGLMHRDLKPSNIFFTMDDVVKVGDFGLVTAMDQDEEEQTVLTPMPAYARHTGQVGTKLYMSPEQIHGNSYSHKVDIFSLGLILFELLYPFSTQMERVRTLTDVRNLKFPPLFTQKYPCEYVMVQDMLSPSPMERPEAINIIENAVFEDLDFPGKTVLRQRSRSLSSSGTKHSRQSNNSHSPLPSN
Description: Inhibition of PEK.

In assay [12] the target is Non-receptor tyrosine-protein kinase TYK2 (Homo sapiens, UniProt P29597). Briefly: Inhibition of TYK2.
Assay [13] addresses Interferon-induced, double-stranded RNA-activated protein kinase (Homo sapiens, UniProt P19525). Briefly: Inhibition of PKR.
A short description of assay [14]: Inhibition of Aurora 2.

Chain of Focal adhesion kinase 1 (Q05397 whole entry): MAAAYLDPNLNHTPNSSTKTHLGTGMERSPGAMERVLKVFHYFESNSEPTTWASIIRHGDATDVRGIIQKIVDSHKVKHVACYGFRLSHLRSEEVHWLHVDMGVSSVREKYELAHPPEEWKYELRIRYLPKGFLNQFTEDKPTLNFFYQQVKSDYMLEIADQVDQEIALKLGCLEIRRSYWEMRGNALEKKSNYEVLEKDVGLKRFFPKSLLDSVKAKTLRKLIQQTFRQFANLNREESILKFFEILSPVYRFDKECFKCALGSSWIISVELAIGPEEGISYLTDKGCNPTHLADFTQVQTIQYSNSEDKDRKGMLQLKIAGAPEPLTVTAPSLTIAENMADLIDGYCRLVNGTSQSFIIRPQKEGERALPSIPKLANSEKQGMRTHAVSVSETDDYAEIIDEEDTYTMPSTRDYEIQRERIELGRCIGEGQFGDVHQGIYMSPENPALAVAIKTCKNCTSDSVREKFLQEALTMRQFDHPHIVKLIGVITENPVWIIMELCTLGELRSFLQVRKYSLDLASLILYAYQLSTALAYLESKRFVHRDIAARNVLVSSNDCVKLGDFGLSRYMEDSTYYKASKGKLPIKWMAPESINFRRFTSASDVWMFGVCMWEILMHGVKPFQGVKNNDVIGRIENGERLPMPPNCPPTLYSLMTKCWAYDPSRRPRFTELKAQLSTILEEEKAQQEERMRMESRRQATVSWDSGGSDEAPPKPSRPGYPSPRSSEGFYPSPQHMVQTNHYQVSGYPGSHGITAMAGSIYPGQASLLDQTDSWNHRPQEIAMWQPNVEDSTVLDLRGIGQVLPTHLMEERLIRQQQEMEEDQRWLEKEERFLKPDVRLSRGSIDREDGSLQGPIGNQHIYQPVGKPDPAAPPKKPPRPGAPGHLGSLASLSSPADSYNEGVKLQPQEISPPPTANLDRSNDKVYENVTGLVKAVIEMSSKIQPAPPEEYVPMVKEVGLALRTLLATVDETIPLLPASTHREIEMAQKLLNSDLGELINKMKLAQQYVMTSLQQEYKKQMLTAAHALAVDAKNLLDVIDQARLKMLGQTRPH
Chain of Protein-tyrosine kinase 2-beta (Mus musculus) (Q9QVP9 whole entry, looked up): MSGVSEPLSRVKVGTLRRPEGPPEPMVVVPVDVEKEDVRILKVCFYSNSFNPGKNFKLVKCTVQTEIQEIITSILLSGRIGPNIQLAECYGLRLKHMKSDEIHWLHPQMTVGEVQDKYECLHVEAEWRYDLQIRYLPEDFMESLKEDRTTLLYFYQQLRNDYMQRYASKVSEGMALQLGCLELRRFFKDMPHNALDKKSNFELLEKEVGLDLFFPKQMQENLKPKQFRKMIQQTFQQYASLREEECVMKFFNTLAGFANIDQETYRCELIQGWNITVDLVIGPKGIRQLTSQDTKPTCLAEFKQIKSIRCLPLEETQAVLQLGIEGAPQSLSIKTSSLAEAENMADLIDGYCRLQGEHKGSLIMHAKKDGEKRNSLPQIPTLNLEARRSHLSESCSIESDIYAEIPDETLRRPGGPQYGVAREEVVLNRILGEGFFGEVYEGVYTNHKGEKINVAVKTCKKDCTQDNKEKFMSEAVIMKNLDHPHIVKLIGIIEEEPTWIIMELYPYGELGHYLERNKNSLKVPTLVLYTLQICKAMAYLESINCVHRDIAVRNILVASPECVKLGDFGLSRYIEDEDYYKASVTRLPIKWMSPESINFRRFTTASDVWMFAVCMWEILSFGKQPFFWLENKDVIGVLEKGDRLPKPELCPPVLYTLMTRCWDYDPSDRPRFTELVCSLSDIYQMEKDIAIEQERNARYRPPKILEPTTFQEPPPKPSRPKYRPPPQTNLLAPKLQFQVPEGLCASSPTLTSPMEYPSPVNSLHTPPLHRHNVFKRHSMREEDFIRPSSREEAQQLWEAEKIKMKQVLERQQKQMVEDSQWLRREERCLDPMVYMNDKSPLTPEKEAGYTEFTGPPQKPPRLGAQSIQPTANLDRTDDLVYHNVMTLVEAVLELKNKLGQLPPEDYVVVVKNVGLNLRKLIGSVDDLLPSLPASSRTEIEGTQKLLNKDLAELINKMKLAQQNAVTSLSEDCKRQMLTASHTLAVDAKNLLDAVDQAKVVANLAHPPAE
T1 sequence (Q9QVP9 whole entry): as the sequence (Q9QVP9 whole entry, looked up) above
T2 sequence (Q14289 whole entry): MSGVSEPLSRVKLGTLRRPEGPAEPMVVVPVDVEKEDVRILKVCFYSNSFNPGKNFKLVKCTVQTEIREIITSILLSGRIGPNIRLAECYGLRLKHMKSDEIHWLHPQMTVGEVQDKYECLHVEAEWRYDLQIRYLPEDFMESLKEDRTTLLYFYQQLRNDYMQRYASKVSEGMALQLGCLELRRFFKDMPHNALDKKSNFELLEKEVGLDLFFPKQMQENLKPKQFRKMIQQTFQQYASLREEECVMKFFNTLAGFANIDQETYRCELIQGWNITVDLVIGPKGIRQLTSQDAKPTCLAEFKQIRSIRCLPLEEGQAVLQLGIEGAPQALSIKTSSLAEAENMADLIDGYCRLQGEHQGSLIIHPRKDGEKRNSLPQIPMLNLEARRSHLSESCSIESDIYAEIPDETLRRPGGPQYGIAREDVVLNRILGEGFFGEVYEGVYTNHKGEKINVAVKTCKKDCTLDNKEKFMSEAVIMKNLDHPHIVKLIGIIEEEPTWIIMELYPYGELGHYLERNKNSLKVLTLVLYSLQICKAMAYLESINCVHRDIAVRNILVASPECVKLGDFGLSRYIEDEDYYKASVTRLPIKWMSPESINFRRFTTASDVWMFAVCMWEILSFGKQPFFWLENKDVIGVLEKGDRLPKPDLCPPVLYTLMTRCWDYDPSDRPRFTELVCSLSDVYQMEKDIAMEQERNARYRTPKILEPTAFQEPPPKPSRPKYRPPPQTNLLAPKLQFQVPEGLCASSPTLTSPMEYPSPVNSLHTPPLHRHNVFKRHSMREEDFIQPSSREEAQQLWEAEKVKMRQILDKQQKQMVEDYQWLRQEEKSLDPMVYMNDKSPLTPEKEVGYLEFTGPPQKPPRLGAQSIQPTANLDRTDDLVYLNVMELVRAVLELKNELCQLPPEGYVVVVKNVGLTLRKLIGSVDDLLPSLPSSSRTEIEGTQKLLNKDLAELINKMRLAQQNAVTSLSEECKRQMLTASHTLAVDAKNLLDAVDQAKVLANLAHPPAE
Chain of Tyrosine-protein kinase JAK1 (P23458 whole entry): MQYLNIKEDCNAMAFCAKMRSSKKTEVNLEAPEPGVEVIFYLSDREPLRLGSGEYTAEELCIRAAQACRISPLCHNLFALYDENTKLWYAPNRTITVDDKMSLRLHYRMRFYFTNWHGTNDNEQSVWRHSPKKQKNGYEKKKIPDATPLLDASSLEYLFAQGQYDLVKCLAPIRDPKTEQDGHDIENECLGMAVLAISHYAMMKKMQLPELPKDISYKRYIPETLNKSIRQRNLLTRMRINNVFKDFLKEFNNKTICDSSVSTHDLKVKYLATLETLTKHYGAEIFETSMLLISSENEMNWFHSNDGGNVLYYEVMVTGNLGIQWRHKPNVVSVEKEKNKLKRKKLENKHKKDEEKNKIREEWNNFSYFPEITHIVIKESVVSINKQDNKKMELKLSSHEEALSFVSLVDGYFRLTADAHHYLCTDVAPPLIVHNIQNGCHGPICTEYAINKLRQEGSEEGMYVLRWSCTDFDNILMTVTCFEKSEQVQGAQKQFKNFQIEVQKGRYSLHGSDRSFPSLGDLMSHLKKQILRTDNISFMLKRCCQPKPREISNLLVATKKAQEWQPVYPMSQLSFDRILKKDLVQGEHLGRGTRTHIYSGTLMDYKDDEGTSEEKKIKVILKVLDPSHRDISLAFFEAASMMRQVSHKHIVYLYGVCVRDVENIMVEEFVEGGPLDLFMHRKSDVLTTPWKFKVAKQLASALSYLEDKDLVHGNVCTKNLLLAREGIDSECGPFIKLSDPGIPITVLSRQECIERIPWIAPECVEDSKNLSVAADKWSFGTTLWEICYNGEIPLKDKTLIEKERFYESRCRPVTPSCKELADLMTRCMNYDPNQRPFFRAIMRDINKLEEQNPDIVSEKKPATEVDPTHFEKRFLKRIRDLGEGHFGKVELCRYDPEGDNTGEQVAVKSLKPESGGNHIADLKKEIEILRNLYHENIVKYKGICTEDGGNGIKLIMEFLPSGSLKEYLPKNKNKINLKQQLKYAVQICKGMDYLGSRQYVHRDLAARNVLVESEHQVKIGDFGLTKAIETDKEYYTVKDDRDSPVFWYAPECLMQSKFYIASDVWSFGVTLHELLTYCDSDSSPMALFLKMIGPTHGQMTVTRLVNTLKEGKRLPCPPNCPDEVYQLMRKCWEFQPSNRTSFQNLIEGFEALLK
Chain of Interferon-induced, double-stranded RNA-activated protein kinase (P19525 whole entry): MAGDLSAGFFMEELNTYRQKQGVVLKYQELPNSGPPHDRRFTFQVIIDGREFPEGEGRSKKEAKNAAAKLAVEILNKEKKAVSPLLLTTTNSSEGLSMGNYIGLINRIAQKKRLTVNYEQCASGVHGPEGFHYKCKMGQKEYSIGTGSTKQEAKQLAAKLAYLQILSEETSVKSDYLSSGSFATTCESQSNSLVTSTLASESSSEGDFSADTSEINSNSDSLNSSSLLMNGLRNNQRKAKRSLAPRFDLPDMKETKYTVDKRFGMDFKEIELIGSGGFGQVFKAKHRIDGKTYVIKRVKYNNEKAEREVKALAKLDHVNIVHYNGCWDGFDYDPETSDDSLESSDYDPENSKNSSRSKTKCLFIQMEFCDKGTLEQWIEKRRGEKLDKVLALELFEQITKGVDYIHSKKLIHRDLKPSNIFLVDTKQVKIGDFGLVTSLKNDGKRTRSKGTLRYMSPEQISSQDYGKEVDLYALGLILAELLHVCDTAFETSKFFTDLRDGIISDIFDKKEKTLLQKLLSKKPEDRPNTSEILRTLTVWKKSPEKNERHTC

In turn, `COc1cc2nccc(Oc3ccc(NC(=O)c4cc(-c5cccs5)cn(-c5ccccc5)c4=O)nc3)c2cc1OC` gave a pIC50 at Focal adhesion kinase 1 of less than 3.90. The Activity result in assay [1], in assay [3] and in assay [5] was “Dose-dependent effect” in each case. Moreover, the pEC50 in [2] and in assay [4] was 8.00 each time.
As for `COc1cc2nccc(Oc3ccc(NC(=O)c4c(N(C)C)ccn(-c5ccccc5)c4=O)nc3)c2cc1OC`, on Focal adhesion kinase 1, the pIC50 is less than 3.90.
Same read-out and setting: under `COc1cc2nccc(Oc3ccc(NC(=O)c4c(N5CCN(C)CC5)ccn(-c5ccccc5)c4=O)nc3)c2cc1OC` stands less than 3.90; under `COc1cc2nccc(Oc3ccc(NC(=O)c4cc(-c5cccnc5)cn(-c5ccccc5)c4=O)nc3)c2cc1OC`, less than 3.90.
For `CNc1ccn(-c2ccccc2)c(=O)c1C(=O)Nc1ccc(Oc2ccnc3cc(OC)c(OC)cc23)cn1`, the pIC50 is 7.46 in assay [6]; 4.77 against Focal adhesion kinase 1; 6.96 in [7]; less than 6.00 in assay [8]; less than 6.00 in assay [9]; less than 6.00 in assay [10]. In addition, the negative logarithm of the IC50 (pIC50) in assay [11], in [12], in [13] and in assay [14] was less than 6.00 each time. In addition, the Activity result in [1], in assay [3] and in assay [5] was “Dose-dependent effect” throughout. Further, the pEC50 in assay [2] and in [4] was 8.00 throughout.
With `COc1ccc2c(Oc3ccc(NC(=O)c4cc(-c5cccnc5)cn(-c5ccccc5)c4=O)nc3)ccnc2c1`, the pIC50 against Focal adhesion kinase 1 was less than 3.90.
Still for that read-out and setting: under `CNc1ccn(Cc2ccccc2)c(=O)c1C(=O)Nc1ccc(Oc2ccnc3cc(OC)c(OC)cc23)cn1` stands less than 3.90; under `COCCNc1ccn(-c2ccccc2)c(=O)c1C(=O)Nc1ccc(Oc2ccnc3cc(OC)ccc23)cn1`, less than 3.90; under `COc1ccc2c(Oc3ccc(NC(=O)c4cc(-c5cnccn5)cn(-c5ccccc5)c4=O)nc3)ccnc2c1`, less than 3.90.

For the origin of these results see ChEMBL document CHEMBL1155349, “Identification of small molecule inhibitors of proline-rich tyrosine kinase 2 (Pyk2) with osteogenic activity in osteoblast cells” (Bioorg Med Chem Lett, 2009).
